Assays:
Assay type in all cases: functional
Felis catus [1] = experiment: Orexigenic activity in cat assessed as food consumption at 0.25 mg/kg, po (reference value: 118 +/- 52 to 143 +/- 37 g)
Felis catus [2] = experiment: Orexigenic activity in cat assessed as food consumption at 0. 0312 mg/kg, po (reference value: 126 +/- 34 to 150 +/- 52 g)
Felis catus [3] = experiment: Orexigenic activity in cat assessed as food consumption at 0.0312 mg/kg, po (reference value: 126 +/- 26 to 155 +/- 33 g)
Felis catus [4] = experiment: Orexigenic activity in cat assessed as food consumption at 0. 25 mg/kg, po (reference value: 119 +/- 39 to 155 +/- 34 g)
Felis catus [5] = experiment: Orexigenic activity in cat assessed as food consumption at 0. 25 mg/kg, po (reference value: 114 +/- 25 to 147 +/- 42 g)
Felis catus [6] = experiment: Orexigenic activity in cat assessed as food consumption at 0. 0312 mg/kg, po (reference value: 107 +/- 29 to 146 +/- 24 g)
Cavia porcellus = experiment: Antihistaminic activity against ip dosed Duncan-Harley guinea pig assessed as inhibition of histamine aerosol-induced bronchoconstriction compound administered 30 mins prior to histamine challenge
Method in brief: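 Guinea pigs of either sex, 200-300 g. Compound given ip as a suspension in 1% methylcellulose. 30 min later, 3-min exposure to histamine aerosol (0.5% base) in individual chambers, then 10 min observation. Dose range 0.031-6.25 mg/kg, 3-4 levels, 5-10 animals per level. ED50 is the dose protecting 50% from bronchoconstriction death, from log-dose regression.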

Mus musculus = experiment: Anticholinergic activity in po dosed CF-1 mouse assessed as dose required to increase pupil diameter to 1.5 micrometer after 1 hr
Method in brief: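 Female CF-1 mice dosed orally, five dose levels, ten mice per dose. Pupil diameter measured with an ocular micrometer 1 h after dosing. ED1.5 is the dose raising pupil diameter to 1.5 micrometer units, derived by regression of response on log dose (Finney).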

Rattus norvegicus = experiment: Antiserotonin activity against po dosed Sprague-Dawley rat assessed as inhibition of serotonin-induced edema of right hind paw compound administered 1 hr prior to serotonin challenge
Method in brief: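 Male rats, 140-210 g, dosed orally 1 h before 5 µg serotonin (base) into the right hind paw; saline (0.05 mL) into the left paw. Feet removed and weighed 30 min later; percent inhibition of serotonin weight gain versus saline paw. Doses 0.156-80 mg/kg, 4-16 rats per dose. ED50 from log-dose regression.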

Felis catus [7] = experiment: Orexigenic activity in cat assessed as food consumption at 0. 25 mg/kg, po (reference value: 179 +/- 31 g)

| SMILES | Activity (Felis catus [1]) | Activity (Felis catus [2]) | Activity (Felis catus [3]) | Activity (Felis catus [4]) | Activity (Felis catus [5]) | Activity (Felis catus [6]) | ED50 (Cavia porcellus) | ED (Mus musculus) | ED50 (Rattus norvegicus) | Activity (Felis catus [7]) |
| --- | --- | --- | --- | --- | --- | --- | --- | --- | --- | --- |
| COc1ccc2c(c1)C(=C1CCN(C)CC1)c1ccccc1C=C2 | 143 g | 131 g | 110 g | 140 g | 134 g | 115 g | – | – | – | – |
| CN1CCC(=C2c3ccccc3C=Cc3ccccc32)CC1 [CYPROHEPTADINE] | – | – | – | – | – | – | 0.077 mg/kg | 6 mg/kg | 0.24 mg/kg | 220 g |
